We go through two substances from article PMC3371134 (Journal of Neurochemistry, 2012).

Entries after “also recorded” stand apart in the source; their conditions may differ. Like-named read-outs stand apart in the source and are kept apart here.

For one data set, the system named is CaM. Particulars: ref Putkey et al., 2008; cited from earlier work.
The next data set deals with calmodulin-Sepharose. Nature of the data set: CaM-Sepharose pulldown of Myc-tagged proteins expressed in COS-7 cells. The conditions noted are these: for CaM-Sepharose pulldown, calcium-replete: 5mM CaCl2; for CaM-Sepharose pulldown, calcium-replete / CaM-Sepharose pulldown, calcium-poor: TX-buffer pH 6.9, overnight at 4°C, anti-Myc western blot; for calcium dependence of CaM binding / overall CaM binding: 5mM CaCl2 or 5mM EGTA, summary in Discussion; for CaM-Sepharose pulldown, calcium-poor: 5mM EGTA. The class given is binding. The method, boiled down: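 Myc-tagged mouse constructs (from brain cDNA) were expressed in COS-7 cells, grown in DMEM/10% FBS at 37°C and transfected at 80% confluency with 3 μg plasmid. After 48 h, cells were lysed 30 min at 4°C in TX-buffer (50 mM Tris-HCl pH 6.9, 0.5% Triton X-100, protease inhibitors). Cleared lysate was incubated overnight at 4°C with CaM-Sepharose, then washed 3× and detected by SDS-PAGE/anti-Myc (9E10) western blot with ECL.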
(In general: In western blotting, separated proteins are transferred to a membrane and probed.)

The subject of the next data set is calneuron 1 (Caln1). Kind of data set: Yeast two-hybrid. The class given is binding, mouse. Particulars: LexA and VP16 fusions, lacZ reporter, X-gal. Summed up: (§1)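 Mouse coding sequences (from brain cDNA) were cloned as galactose-inducible LexA and VP16 fusions and co-transformed into S260 yeast, selected on glucose Trp−/Ura− plates. Colonies on filters were switched to galactose for induction, then assayed for lacZ with X-gal. Autoactivation was checked against LexA/VP16 control vectors. Blue within 1 h was scored positive; blue at 2–4 h was scored weak.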

The conditions of data set [1]: cited from earlier work.
Data set [2] has as its system calmodulin-like 4 (Calml4). Nature of the data set: Yeast two-hybrid. In kind it is binding, mouse. The conditions noted are these: LexA and VP16 fusions, lacZ reporter, X-gal. Summed up: as §1
The test system of the next data set is centrin 2 (Cetn2). Kind of data set: Yeast two-hybrid. In kind it is binding, mouse. Particulars: LexA and VP16 fusions, lacZ reporter, X-gal. Summed up:
as §1

A further data set has as its system calcineurin B (CnB). Kind of data set: Yeast two-hybrid. In kind it is binding, mouse. The conditions noted are these: LexA and VP16 fusions, lacZ reporter, X-gal. Summed up:
as §1

On to “PEP-19: calmodulin binding IQ motif protein, 62 amino acids”, for which the “role of acidic region (EEFDIDMDAPETE) in CaM binding” value with CaM is listed as “dispensable for CaM binding”. In addition, in the data set on calmodulin-Sepharose, the “CaM-Sepharose pulldown, calcium-replete” value was “associate weakly in high calcium; also recorded: interacted weakly or not at all with CaM-Sepharose under calcium-replete conditions”; the “calcium dependence of CaM binding / overall CaM binding” value was “binds preferentially to calcium-free CaM”; the “CaM-Sepharose pulldown, calcium-poor” value is “bind to CaM-Sepharose in calcium-poor (Eg) conditions; also recorded: bind CaM in low calcium conditions”. Further, the “interaction with Caln1 in Y2H” value in the data set on calneuron 1 (Caln1) is “no binding was detected”. The structure in solution result in data set [1] (NMR and circular dichroism, ref Dickerson, 2004, Dickerson et al., 2006, Kleerekoper and Putkey, 2009) was “disordered in solution although it has a propensity to helix formation”. For the same substance, in data set [2], the “interaction with Calml4 in Y2H” value is recorded as “no binding was detected”. Moreover, the “interaction with Cetn2 in Y2H” value with centrin 2 (Cetn2) is listed as “no binding was detected”. Also, in the data set on calcineurin B (CnB), the “interaction with CnB in Y2H” value is recorded as “no binding was detected”.
“neurogranin: calpacitin IQ motif protein, 78 amino acids”: in the data set with calmodulin-Sepharose, the “CaM-Sepharose pulldown, calcium-replete” value is “associate weakly in high calcium”; the “calcium dependence of CaM binding / overall CaM binding” value was “strong CaM binder”; the “CaM-Sepharose pulldown, calcium-poor” value was “bind to CaM-Sepharose in calcium-poor (Eg) conditions; also recorded: bind CaM in low calcium conditions”. In addition, the “interaction with Caln1 in Y2H” value in the data set with calneuron 1 (Caln1) is reported as “no binding was detected”. Further, the structure in solution entry in data set [1] (ref Cui et al., 2003, Ran et al.) is recorded as “disordered in solution”. The “interaction with Calml4 in Y2H” value in data set [2] is “no binding was detected”. Also, the “interaction with Cetn2 in Y2H” value in the data set on centrin 2 (Cetn2) is given as “no binding was detected”. Besides, the “interaction with CnB in Y2H” value with calcineurin B (CnB) was “no binding was detected”.
